Results from ChEMBL document CHEMBL1817612, “Inhibitory potential of chemical substitutions at bioinspired sites of β-D-galactopyranose on neoglycoprotein/cell surface binding of two classes of medically relevant lectins” (Bioorg Med Chem, 2011).
Each block holds one molecule with its values, some of them ahead of it. The source made the active and inactive calls. The calls are words filed in the database; no cut-off is given here.

Key:
[1] = biological target: Galectin-9 (Homo sapiens) (UniProt O00182); experiment: Ratio IC50 for lactose to compound for galectin-9 binding to biotinylated neoglycoprotein with p-isothiocyanatophynyl lactoside assessed as lectin-neoglycoprotein complex formation after 1 hr by spectrophotometrically relative to lactose
In short: (§1)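 Lactosylated BSA (p-isothiocyanatophenyl lactoside, about 26 sugars per carrier) was adsorbed to wells from PBS overnight at 4 °C. Biotinylated lectin, at a concentration from titration, was incubated 1 h at 37 °C with up to nine compound concentrations. Bound lectin was read spectrophotometrically. Glycocluster concentration was normalized to sugar content, and lactose served as internal reference. Triplicates were run in up to five series.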

[2] = system: Jurkat; experiment: Inhibition of Viscum album agglutinin binding to biotinylated lectin at cell surface of human Jurkat T-cells at 1 mM by fluorometric analysis; format: cell-based
In short: (§2)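 Biotinylated mistletoe lectin (VAA, purified from dried leaves on lactosylated Sepharose) was bound to 5 × 10⁴ Jurkat cells per assay at 2.5 µg/ml, with or without compound. Staining was detected with a fluorescent second-step reagent by flow cytometry, as percent positive cells and mean fluorescence intensity. Controls were lactose/galactose, non-cognate sugars for osmolarity, and omission of labeled lectin.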

[3] = biological target: Galectin-3 (Homo sapiens) (UniProt P17931); experiment: Ratio IC50 for lactose to compound for galectin-3 binding to biotinylated neoglycoprotein with p-isothiocyanatophynyl lactoside assessed as lectin-neoglycoprotein complex formation after 1 hr by spectrophotometric analysis; in short: as §1
[4] = system: Viscum album; experiment: Ratio IC50 for lactose to compound for Viscum album agglutinin binding to biotinylated neoglycoprotein with p-isothiocyanatophynyl lactoside assessed as lectin-neoglycoprotein complex formation after 1 hr by spectrophotometric analysis; in short: as §1
[5] = Cytotoxicity against human SW480 cells assessed as growth inhibition at 5 mM after 48 hrs by MTT assay; format: cell-based; conditions: read-out: GI
In short: (§3)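 SW480 human colon adenocarcinoma cell aliquots were cultured 48 h with no addition (control) or with test compound added to the medium at 1, 2, 5 or 10 mM. Galactose and lactose were run as controls. Growth was read spectrophotometrically with MTT (0.5 mg/ml) and expressed relative to the untreated control. Triplicates were run in three independent series.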

[6] = system: SW480; experiment: (§4) Cytotoxicity against human SW480 cells assessed as cell viability at 2 mM after 48 hrs by MTT assay; format: cell-based; conditions: sw480, 48 h, 2000 µM; in short: as §3
[7] = biological target: Galectin-3 (Homo sapiens) (UniProt P17931); experiment: Inhibition of galectin-3 binding to biotinylated lectin at cell surface of human SW480 cells at 15 uM by fluorometric analysis; format: cell-based
In short: (§5)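 Recombinant biotinylated galectin-3, at a concentration set by titration, was bound to 5 × 10⁴ Jurkat or SW480 cells per assay, with or without compound. Lactose was run in parallel as reference. A fluorescent second-step reagent gave percent positive cells and mean fluorescence intensity by flow cytometry. Negative controls omitted labeled lectin, and non-cognate sugars served as osmolarity controls.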

[8] = biological target: Galectin-3 (Homo sapiens) (UniProt P17931); experiment: Inhibition of galectin-3 binding to biotinylated lectin at cell surface of human Jurkat T-cells at 15 uM by fluorometric analysis; format: cell-based; in short: as §5
[9] = system: Jurkat; experiment: Inhibition of Viscum album agglutinin binding to biotinylated lectin at cell surface of human Jurkat T-cells at 2.5 ug/ml by fluorometric analysis; format: cell-based; in short: as §2
[10] = as §4; format: cell-based; conditions: SW480 cells, read-out: GI; in short: as §3
[11] = biological target: T1, Galectin-8 (Homo sapiens) (UniProt O00214); experiment: Ratio IC50 for lactose to compound for galectin-8 binding to biotinylated neoglycoprotein with p-isothiocyanatophynyl lactoside assessed as lectin-neoglycoprotein complex formation after 1 hr by spectrophotometric analysis; in short: as §1
T1 sequence (whole entry): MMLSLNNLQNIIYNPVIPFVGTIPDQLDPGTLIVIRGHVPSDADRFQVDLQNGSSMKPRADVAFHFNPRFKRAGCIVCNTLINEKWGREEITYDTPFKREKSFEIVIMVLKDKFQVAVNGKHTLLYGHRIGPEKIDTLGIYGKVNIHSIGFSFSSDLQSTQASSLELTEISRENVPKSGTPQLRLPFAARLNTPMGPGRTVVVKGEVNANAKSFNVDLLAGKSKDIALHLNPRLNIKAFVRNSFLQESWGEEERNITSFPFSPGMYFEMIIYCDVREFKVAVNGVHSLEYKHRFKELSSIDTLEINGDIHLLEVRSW

[12] = biological target: Galectin-3 (Homo sapiens) (UniProt P17931); experiment: Inhibition of galectin-3 binding to biotinylated lectin at cell surface of human Jurkat T-cells at 1 mM by fluorometric analysis relative to lactose; format: cell-based; in short: as §5
[13] = biological target: Galectin-9 (Homo sapiens) (UniProt O00182); experiment: Inhibition of galectin-9 binding to biotinylated lectin at cell surface of human SW480 cells at 2 mM by fluorometric analysis; format: cell-based
In short: (§6)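 Biotinylated recombinant galectin-8 (1 µg/ml) or galectin-9 (40 µg/ml) was bound to 5 × 10⁴ SW480 cells per assay, with or without compound at 2 mM. Lactose was run in parallel. Staining via a fluorescent second-step reagent was quantified as percent positive cells and mean fluorescence intensity. Controls were omission of lectin and non-cognate sugars.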

[14] = Cytotoxicity against human SW480 cells assessed as growth inhibition at 1 mM after 48 hrs by MTT assay; format: cell-based; conditions: read-out: GI; in short: as §3
[15] = biological target: T1, Galectin-8 (Homo sapiens); experiment: (§7) Inhibition of galectin-8 binding to biotinylated lectin at cell surface of human SW480 cells at 2 mM by fluorometric analysis; format: cell-based; in short: as §6
[16] = biological target: Galectin-3 (Homo sapiens) (UniProt P17931); experiment: Inhibition of galectin-3 binding to biotinylated lectin at cell surface of human Jurkat T-cells at 2 mM by fluorometric analysis; format: cell-based; in short: as §5
[17] = biological target: Galectin-3 (Homo sapiens) (UniProt P17931); experiment: Inhibition of galectin-3 binding to biotinylated lectin at cell surface of human Jurkat T-cells at 100 uM by fluorometric analysis; format: cell-based; in short: as §5
[18] = biological target: Galectin-3 (Homo sapiens) (UniProt P17931); experiment: Inhibition of galectin-3 binding to biotinylated lectin at cell surface of human SW480 cells at 100 uM by fluorometric analysis; format: cell-based; in short: as §5
[19] = biological target: Galectin-8 (Homo sapiens) (UniProt O00214); experiment: as §7; format: cell-based; in short: as §6; remark: listed apart in the source
[20] = biological target: Galectin-1 (Homo sapiens) (UniProt P09382); experiment: Ratio IC50 for lactose to compound for galectin-1 binding to biotinylated neoglycoprotein with p-isothiocyanatophynyl lactoside assessed as lectin-neoglycoprotein complex formation after 1 hr by spectrophotometric analysis; in short: as §1
Sequence of Galectin-1 (Homo sapiens) (P09382 whole entry): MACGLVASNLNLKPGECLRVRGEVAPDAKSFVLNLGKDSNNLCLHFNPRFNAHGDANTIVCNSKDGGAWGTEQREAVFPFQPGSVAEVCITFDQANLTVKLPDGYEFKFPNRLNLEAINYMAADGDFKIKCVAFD

Sequence of Galectin-3 (Homo sapiens) (P17931 whole entry): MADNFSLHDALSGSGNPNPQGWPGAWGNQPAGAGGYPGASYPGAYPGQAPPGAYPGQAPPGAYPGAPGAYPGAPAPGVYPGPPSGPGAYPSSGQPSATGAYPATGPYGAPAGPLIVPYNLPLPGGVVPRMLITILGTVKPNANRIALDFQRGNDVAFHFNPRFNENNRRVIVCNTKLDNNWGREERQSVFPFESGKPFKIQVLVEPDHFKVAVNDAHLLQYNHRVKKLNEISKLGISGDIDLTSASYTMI
Sequence of Galectin-9 (Homo sapiens) (O00182 whole entry): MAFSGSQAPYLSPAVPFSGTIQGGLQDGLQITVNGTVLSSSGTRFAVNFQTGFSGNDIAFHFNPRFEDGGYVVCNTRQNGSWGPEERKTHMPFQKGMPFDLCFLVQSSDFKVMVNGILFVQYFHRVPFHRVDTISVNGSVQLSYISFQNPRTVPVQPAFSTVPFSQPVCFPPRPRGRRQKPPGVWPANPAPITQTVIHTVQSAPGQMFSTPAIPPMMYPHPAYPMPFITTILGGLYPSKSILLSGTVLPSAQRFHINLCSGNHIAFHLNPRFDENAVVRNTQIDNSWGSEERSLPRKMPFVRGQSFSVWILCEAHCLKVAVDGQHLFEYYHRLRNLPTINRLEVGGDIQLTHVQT

Molecule: O=S(=O)(O)OCc1cn([C@H]2[C@@H](O)[C@@H](CO)O[C@@H](Sc3nc4ccccc4s3)[C@@H]2O)nn1
Ratio IC50 [1]: 1.4

Molecule: C/C=C/[C@@H]1O[C@H](CO)[C@H](O)[C@H](O)[C@H]1O
inhibition at 48 h, 5000 µM [5]: 50%
Activity [6]: Non-toxic

Molecule: LACTOSE, ANHYDROUS
inhibition [16]: inactive
inhibition [17]: Active
inhibition [13]: Active
inhibition [18]: Active
inhibition [19]: Active

Molecule: COc1ccc(C(=O)Nc2nc(C)c([C@@H]3O[C@H](CO)[C@H](O)[C@H](O)[C@H]3O)s2)cc1
inhibition at 48 h, 5000 µM [5]: 50%
Activity [6]: Non-toxic

Molecule: C#CCO[C@H]1[C@@H](O)[C@@H](CO)O[C@@H](Sc2ccccc2C(=O)OC)[C@@H]1O
Ratio IC50 [3]: 1.8
inhibition at 48 h, 1000 µM [14]: 10%

Molecule: Cc1nc(NC(=O)Cc2ccccc2)sc1[C@@H]1O[C@H](CO)[C@H](O)[C@H](O)[C@H]1O
inhibition [2]: Active
Ratio IC50 [3]: 1.1
Ratio IC50 [4]: 1.3

Molecule: O=C(CCSCCC(F)(F)C(F)(F)C(F)(F)C(F)(F)C(F)(F)C(F)(F)C(F)(F)C(F)(F)F)NC(CO[C@@H]1O[C@H](CO)[C@H](O)[C@H](O)[C@H]1O)(CO[C@@H]1O[C@H](CO)[C@H](O)[C@H](O)[C@H]1O)CO[C@@H]1O[C@H](CO)[C@H](O)[C@H](O)[C@H]1O
Ratio IC50 [3]: 6.2
inhibition [9]: Active
Ratio IC50 [1]: 5.1
Ratio IC50 [11]: 4.6
fold change (FC) [12]: 7
inhibition [13]: Active
Ratio IC50 [4]: 2.2
Ratio IC50 [20]: 1.8
inhibition [15]: Active

Molecule: Cc1nc(NS(=O)(=O)c2ccc3ccccc3c2)sc1[C@@H]1O[C@H](CO)[C@H](O)[C@H](O)[C@H]1O
inhibition at 48 h, 5000 µM [5]: 50%
Activity [6]: Non-toxic

Now from value to molecule, other results behind:

Ratio IC50 [3]: 1.3
Ratio IC50 [4]: 1.2
Molecule: Cc1nc(NC(=O)c2ccccc2)sc1[C@@H]1O[C@H](CO)[C@H](O)[C@H](O)[C@H]1O
inhibition [2]: Active

Ratio IC50 [4]: 1.9
Molecule: OC[C@@H]1O[C@H](C/C=C/c2cccc(/C=C/C[C@@H]3O[C@H](CO)[C@H](O)[C@H](O)[C@H]3O)c2)[C@@H](O)[C@H](O)[C@@H]1O

inhibition [7]: Active
inhibition [8]: Active
Ratio IC50 [3]: 8.4
Ratio IC50 [1]: 7.7
Ratio IC50 [11]: 6.9
fold change (FC) [12]: 7
inhibition [13]: Active
Ratio IC50 [4]: 6.2
inhibition [15]: Active
Molecule: O=C(NCc1cn([C@@H]2O[C@H](CO)[C@H](O[C@@H]3O[C@H](CO)[C@H](O)[C@H](O)[C@H]3O)[C@H](O)[C@H]2O)nn1)c1cc(C(=O)NCc2cn([C@@H]3O[C@H](CO)[C@H](O[C@@H]4O[C@H](CO)[C@H](O)[C@H](O)[C@H]4O)[C@H](O)[C@H]3O)nn2)cc(C(=O)NCc2cn([C@@H]3O[C@H](CO)[C@H](O[C@@H]4O[C@H](CO)[C@H](O)[C@H](O)[C@H]4O)[C@H](O)[C@H]3O)nn2)c1
inhibition [9]: Active
inhibition at 48 h, 2000 µM [10]: 58%
inhibition at 48 h, 1000 µM [14]: 75%

Ratio IC50 [3]: 1.4
Molecule: O=C(O)c1cn([C@H]2[C@@H](O)[C@@H](CO)O[C@@H](Sc3nc4ccccc4s3)[C@@H]2O)nn1
inhibition at 48 h, 2000 µM [10]: 40%
inhibition at 48 h, 1000 µM [14]: 70%

inhibition [16]: inactive
Molecule: C=C(C[C@@H]1O[C@H](CO)[C@H](O)[C@H](O)[C@H]1O)c1cccc([N+](=O)[O-])c1

Ratio IC50 [3]: 1.6
Ratio IC50 [1]: 1.7
Ratio IC50 [11]: 2.2
inhibition [13]: Active
inhibition [15]: Active
Molecule: CC(C)(C)C(=O)c1cc(CO[C@@H]2O[C@H](CO)[C@H](O[C@@H]3O[C@H](CO)[C@H](O)[C@H](O)[C@H]3O)[C@H](O)[C@H]2O)on1
